Compounds with a hit are over-represented: about 1.9% of the library has one in this group of screens.
Scp-1 inhibitor: Scp-1 (human) phosphatase inhibition; Q9GZU7; inhibition, % at 20 µM; 0.88% of 340,000 active; Recombinant Scp1, phosphopeptide, malachite green phosphate absorbance;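 active = inhibition above about 50% at 20 µM, limit read from the data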;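 note: plate controls were DMSO wells with enzyme for no effect and wells lacking enzyme for full effect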
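Material: truncated SCP-1 phosphatase (76-261aa) / Buffer or medium: 50 mM Tris acetate pH 5.5, 0.005% Tween-20, 10 mM MgCl2 / Compound dosing: one concentration, 20 µM, with 1.0% DMSO / Incubation: 45 min room-temperature reaction, 5 min colour, 30 min stabiliser / Detection: colorimetric free-phosphate detection, absorbance 630 nm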
STEP inh: inhibitors of human striatal-enriched phosphatase STEP; recombinant STEP, OMFP fluorogenic substrate, fluorescence; 0.25% of 360,000 active; inhibition, % at 20 µM; AID 588621; P54829;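 active = inhibition at 20 µM, scaled per plate between control wells, above about 37%, limit read from the data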;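 note: 0% = DMSO with enzyme and substrate and 100% = substrate only without enzyme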
Target sequence (P54829 whole entry, looked up): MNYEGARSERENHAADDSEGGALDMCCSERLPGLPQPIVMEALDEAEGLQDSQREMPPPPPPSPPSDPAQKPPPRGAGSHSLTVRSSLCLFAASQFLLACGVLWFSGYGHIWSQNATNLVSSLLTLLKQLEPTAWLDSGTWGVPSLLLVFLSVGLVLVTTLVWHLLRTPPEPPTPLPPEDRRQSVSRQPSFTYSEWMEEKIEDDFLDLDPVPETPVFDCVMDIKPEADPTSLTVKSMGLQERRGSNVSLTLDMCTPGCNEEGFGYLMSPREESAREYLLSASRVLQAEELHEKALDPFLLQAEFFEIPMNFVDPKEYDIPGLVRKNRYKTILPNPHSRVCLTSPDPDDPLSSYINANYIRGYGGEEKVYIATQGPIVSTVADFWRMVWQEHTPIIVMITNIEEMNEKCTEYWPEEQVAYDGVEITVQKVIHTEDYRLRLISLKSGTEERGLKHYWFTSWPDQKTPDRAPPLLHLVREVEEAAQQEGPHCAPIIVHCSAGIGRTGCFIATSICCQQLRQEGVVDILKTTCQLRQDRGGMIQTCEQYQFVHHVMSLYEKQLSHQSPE
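Measure: Control-normalized % inhibition with plate pattern correction | Test system: STEP phosphatase, cell-free reaction | Medium: pH 6.0 Bis-Tris with DTT and Tween 20 | Technique: Fluorescence, 480/540 nm | Times: Reaction 20 min, ambient temperature | Doses: Single compound dose of 20 µM, 1% DMSO final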
SUMO1 PPI mod: alters human SUMO1 binding to SIM partners; 0.33% of 360,000 active; inhibition, % at 20 µM; P63165; SUMO1 binding to a labelled peptide, TR-FRET, 1 h; AID 602429; in the data active = inhibition above about 37%
SUMO HTRF inh: inhibitors of human SUMOylation (UBC9); P63279; HTRF SUMOylation assay, SAE1/SAE2 + UBC9, in vitro; inhibition, % at 35 µM; 0.36% of 290,000 active; AID 2006; in the data active = inhibition above about 50%, passing the limit was not always enough
Target sequence (P63279 whole entry, looked up): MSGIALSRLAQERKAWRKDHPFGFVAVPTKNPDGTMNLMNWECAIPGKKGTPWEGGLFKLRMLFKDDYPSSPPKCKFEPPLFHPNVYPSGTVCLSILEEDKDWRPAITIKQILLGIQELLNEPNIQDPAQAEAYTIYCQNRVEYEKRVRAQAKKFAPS
LMPTP inh: blocks human LMPTP phosphatase. P24666. recombinant LMPTP-A, OMFP fluorogenic substrate, fluorescence intensity. inhibition, % at 20 µM. 0.22% of 360,000 active. AID 651560;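 active = compounds that cut the enzyme signal by at least half of the control window in the single-dose screen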;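 note: plate controls were DMSO wells with enzyme plus substrate for no effect and substrate without enzyme for full effect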
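Assay system: LMPTP-A, protein tyrosine phosphatase of low molecular weight / Medium: pH 6.0 Bis-Tris buffer with DTT and Triton X-100 / Schedule: 50 min enzyme reaction at room temperature, protected from light / Measured by: endpoint fluorescence intensity from OMFP dephosphorylation / Read-out basis: % inhibition relative to no-enzyme and uninhibited control wells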
DNMT1 inh: inhibitors of human DNMT1; P26358; DNMT1 molecular beacon, Hinp1I cleavage, fluorescence; inhibition (reported as % activation of signal), % at 10 µM; 0.83% of 360,000 active; AID 588458; in the data active = inhibition above about 50%
Scp-1 conf: Scp-1 (human) inhibition, single-dose confirmed; shares compounds with Scp-1 inhibitor; recombinant SCP-1 catalytic domain, phosphate release, malachite green absorbance; inhibition, % at 20 µM; 61% of 2,500 active;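 note: plate controls were DMSO with enzyme for no effect and buffer wells lacking enzyme for full effect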
MG interference: counter-screen for Scp-1 inhibitors: colorimetric interference | shares compounds with Scp-1 inhibitor | apparent inhibition (interference), % at 20 µM | 2,500 tested, under 10 active | Colorimetric interference counterscreen, malachite green absorbance 630 nm;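 note: compounds added after enzyme reaction finished so only phosphate colour detection is probed; plate controls were DMSO wells with completed Scp-1 reaction for no effect and substrate wells lacking enzyme for full effect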
Scp1 DSF: binds human Scp-1, shifting its melting temperature. Recombinant SCP1, Sypro Orange thermal shift Tm. AID 540329. thermal shift relative to vanadate control, % at 40 µM. 25% of 1,500 active. shares compounds with Scp-1 inhibitor;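 active = substances whose mean melting-temperature shift, as a percentage of the reference inhibitor's shift, reaches about 5.3%, limit read from the data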;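 note: 0% = Tm of DMSO wells and 100% = Tm with sodium orthovanadate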
* hit, by the source's call; . = no result shown.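 Rule for the calls, unless noted: active = inhibition of at least 30% at 20 µM; inactive = the rest.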

SMILES	Scp-1 inhibitor	STEP inh	SUMO1 PPI mod	SUMO HTRF inh	LMPTP inh	DNMT1 inh	Scp-1 conf	MG interference	others
CCC(=O)Nc1ccc(NC(=S)NC(=O)/C=C/c2ccccc2)cc1	66.6*	12.3	1.8	-5.0	-0.7	1.5	-4.3	-15.6
Clc1cccc(-c2nc(NCc3cccnc3)c3ccccc3n2)c1	-4.1	-1.0	9.7	-22.6	42.2	-9.9	.	.
Cc1ccc(C)c(-c2cc(C(=O)NC3CC3)c3ccccc3n2)c1	-1.8	-0.2	-1.4	8.8	-0.8	0.9	.	.
Cc1ccc(-c2cnc3cccnn23)cc1F	.	1.1	-16.8	.	0.6	1.7	.	.
O=C(NN=C1C2CC3CC(C2)CC1C3)c1cccc(S(=O)(=O)N2CCOCC2)c1	-10.1	-2.5	-5.2	3.0	-1.4	-0.1	.	.
CCOc1ccc(-c2cn3ccccc3n2)cc1	1.8	-0.6	0.9	9.9	0.9	8.1	.	.
Cc1ccc(/C=C2/C(=O)ON=C2c2ccccc2)o1	0.6	3.4	6.3	18.7	3.9	22.5	.	.
CCCCCC(=O)NC(NC(=S)NC1CCS(=O)(=O)C1)C(Cl)(Cl)Cl (stereo not drawn)	-4.0	-1.2	58.7*	3.9	-0.8	5.6	.	.
Clc1ccc(CN=C2Nc3ccccc3CS2)cc1	-9.7	-1.5	0.4	-38.1	2.0	-4.1	.	.
COc1ccc(Cl)cc1NC(=O)CSc1sc2c(O)cc(=O)[nH]c2c1C#N	40.6	11.4	0.6	19.9	21.7	11.6	.	.
N#C/C(=C\c1c(N2CCN(Cc3ccccc3)CC2)nc2ccccn2c1=O)S(=O)(=O)c1ccccc1	4.0	0.4	-13.4	-6.4	4.4	-0.8	.	.
c1cncc(CN=C2Nc3ccccc3CS2)c1	68.8*	0.5	3.2	3.2	-0.2	2.6	-12.3	-12.3
CCOc1ncccc1C(=O)N(C)CC(=O)Nc1ccccc1SC	60.2*	-6.5	-0.8	16.0	-0.2	4.4	-3.0	-7.1
Cc1noc(C)c1S(=O)(=O)Nc1ccc2c(c1)C(=O)N([C@H](C)CO)C[C@H](C)[C@@H](CN(C)C(=O)Nc1ccc(C(F)(F)F)cc1)O2	37.1	-1.5	3.4	.	-1.4	5.8	.	.
CC(=O)NCCCC(=O)NN1C(=S)N(Cc2ccccc2)C(=O)C1CC(=O)Nc1cccc(C)c1 (stereo not drawn)	-7.4	-3.2	-4.2	-8.8	-1.1	0.2	.	.
CC/C(=C\C(=O)c1cccnc1)Nc1ccc(C)c(C)c1	52.6*	0.5	-3.2	0.7	-2.2	0.0	-18.1	-15.3
COc1ccc(Br)cc1CN(C)CC(O)COc1ccc(Br)cc1 (stereo not drawn)	-2.0	-0.5	2.8	-3.7	1.6	-0.3	.	.
O=S1(=O)NC(CC2=CCCCC2)C2CCCCC2O1 (stereo not drawn)	50.1*	1.2	1.0	5.9	0.7	2.8	-10.8	-15.6
CC(C)(C)c1ccc(C(=O)NC2CCN(Cc3ccccc3)CC2)cc1	-0.5	0.3	1.2	11.6	-2.0	4.0	.	.
CCn1c(SCC(=O)Nc2ccc(F)cc2)nnc1-c1cnccn1	-1.1	0.3	-0.6	16.8	-0.7	-0.1	.	.
O=C1Cc2cc(NS(=O)(=O)c3ccc([N+](=O)[O-])cc3)cc3c2N1CCC3	-9.5	0.9	-27.0	.	0.6	-8.8	.	.
Cc1noc(C)c1N=Nc1ccccc1C(=O)O	12.3	-0.4	-3.7	12.2	0.2	0.7	.	.
COc1ccc(Cl)cc1CC1(C)C(=O)Nc2c(Cl)cccc21 (stereo not drawn)	.	-1.3	-0.6	.	0.4	2.0	.	.
COc1ccc(NC(=O)c2ccc3c(c2)CCN3S(=O)(=O)c2ccccc2)c(OC)c1	60.5*	-0.8	0.8	-12.6	3.4	-1.4	-30.4	-32.1
NC(=O)CC(NC(=O)Cc1cccc2ccccc12)c1ccc(NCc2ccc(F)c(F)c2)c([N+](=O)[O-])c1 (stereo not drawn)	-5.6	0.0	-9.8	41.0	2.4	3.2	.	.
SMILES	Scp-1 inhibitor	STEP inh	SUMO1 PPI mod	SUMO HTRF inh	LMPTP inh	DNMT1 inh	Scp-1 conf	MG interference	others
Cc1cc(C(=O)COc2ccc3ccc(=O)oc3c2)c(C)n1Cc1cccs1	66.2*	2.7	26.4	13.9	5.5	0.7	52.8*	-20.0	Scp1 DSF=-11.8
O=C(NCCOc1ccccc1)c1ccc2c(c1)S(=O)(=O)c1cc(Cl)ccc1C2=O	-8.1	2.2	-23.6	.	1.7	-3.0	.	.
CC(=O)c1cccc(OC(=O)c2ccc3c(=O)n4c(nc3c2)CCC4)c1	67.6*	-0.9	-6.3	.	-0.1	-0.1	12.0	-9.8
S=c1[nH]nc(-c2ccco2)n1-c1ccccc1Cl	-13.8	-1.7	0.8	15.2	-2.9	-0.1	.	.
CC[N+](CC)(CC)CC(=O)Nc1ccc(SC(F)F)cc1	60.0*	-2.7	-1.9	4.8	-0.5	-1.4	-9.6	-1.3
CCc1ccc(OCC(=O)Nc2nnc(C3CCCC3)s2)cc1	-2.5	0.4	2.9	-3.2	-0.7	5.3	.	.
Cc1ccc(NC(=O)c2noc3c2CCc2ccccc2-3)cc1	55.7*	-0.9	-3.5	2.7	1.3	0.0	-16.3	-15.3
CCCn1c(CN2CCN(C(=O)c3ccco3)CC2)nc2cc(S(=O)(=O)N(C)C)ccc21	50.7*	0.6	-2.8	.	-0.3	-4.2	-8.4	-12.6
O=[N+]([O-])c1ccc2nc(-c3ccccc3)n(OCc3ccc(Cl)cc3)c2c1	58.8*	5.7	1.5	15.6	3.7	13.9	51.0*	-5.2	Scp1 DSF=6.2*
CC(C)=CCC[C@H](C)C[C@@H]1CC2=C(C(=O)OC(C)(C)O2)[C@@H](c2ccc(F)cc2)O1	.	.	4.4	.	3.0	.	.	.
Cc1cc(=O)[nH]c(Nc2cccc(Cl)c2C)n1	-13.1	-3.1	3.8	-2.0	-0.8	0.1	.	.
Nc1ccc2c(c1)-c1ccc(F)cc1C2=O	-0.3	0.6	-42.7	.	3.9	7.4	.	.
O=C(NCCc1nc2ccccc2[nH]1)/C(=C/c1ccc2c(c1)OCO2)NC(=O)c1ccccc1Cl	-8.0	-0.2	-4.0	-5.2	0.3	-0.8	.	.

Screens: PubChem BioAssay, Sanford-Burnham Center for Chemical Genomics
